Here are results for 14 molecules from ChEMBL document CHEMBL1131450, “Synthesis and antitumor evaluation of 2,5-disubstituted-indazolo[4, 3-gh]isoquinolin-6(2H)-ones (9-aza-anthrapyrazoles)” (J Med Chem, 1998).

Structures are written as SMILES. Converted amounts (≈) assume the structure as drawn. A value given as a limit tells only on which side of the number the result lay.

The subject of one assay is LoVo/Dx (Homo sapiens). Description: cells.
The subject of assay [1] is LoVo. In words: Resistance index measured as the ratio of IC50 of LoVo/Dx cell line to that of LoVo cell line. Type of assay: functional, Homo sapiens.
In assay [2] the test system is P388. In words: In vivo antitumor activity was measured on systemic P388 murine leukemia cells. Optimal dose 24 mg/kg/day. Type of assay: functional, Mus musculus. The gist of the method:
(§1)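 CD2F1 male mice given 10⁶ P388 leukemia cells iv (day 0); drug given iv on days 1, 4 and 7. Survival expressed as T/C% = median survival time of treated / median survival of controls × 100, reported at optimal dose (mg/kg/day) or maximum tested dose.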

Assay [3] relates to MX1. In words: In vivo antitumor activity was measured on MX-1 human mammary carcinoma cells. TWI%=tumor weight inhibition. Optimal dose 27 mg/kg/day. Type of assay: functional.
Assay [4] concerns LoVo. In words: In vitro cytotoxicity on human colon adenocarcinoma (LoVo ) tumor cell line. Type of assay: functional, cell-based.
The subject of assay [5] is P388. In words: In vivo antitumor activity was measured on systemic P388 murine leukemia cells. Maximum tested dose 40 mg/kg/day. Type of assay: functional, Mus musculus. The essentials:
as §1

In assay [6] the test system is MX1. In words: In vivo antitumor activity was measured on MX-1 human mammary carcinoma cells. TWI%=tumor weight inhibition. Optimal dose 90 mg/kg/day. Type of assay: functional.
Assay [7] relates to P388. In words: In vivo antitumor activity was measured on systemic P388 murine leukemia cells. Optimal dose 7.5 mg/kg/day. Type of assay: functional, Mus musculus. The essentials: as §1
In assay [8] the test system is MX1. In words: In vivo antitumor activity was measured on MX-1 human mammary carcinoma cells. TWI%=tumor weight inhibition. Optimal dose 150 mg/kg/day. In kind it is functional.
Assay [9] concerns MX1. Description: In vivo antitumor activity was measured on MX-1 human mammary carcinoma cells. TWI%=tumor weight inhibition. Optimal dose 40 mg/kg/day. Type of assay: functional.
Assay [10] concerns P388. In words: In vivo antitumor activity was measured on systemic P388 murine leukemia cells. Maximum tested dose 12 mg/kg/day. In kind it is functional, Mus musculus. The gist of the method:
as §1

The test system of assay [11] is P388. Type of assay: functional, Mus musculus.
In assay [12] the test system is MX1. In words: In vivo antitumor activity was measured on MX-1 human mammary carcinoma cells. TWI%=tumor weight inhibition. Optimal dose 12 mg/kg/day. Type of assay: functional.
Assay [13] concerns MX1. Description: In vivo antitumor activity was measured on MX-1 human mammary carcinoma cells. TWI%=tumor weight inhibition. Optimal dose 20 mg/kg/day. Type of assay: functional.
In assay [14] the test system is P388. In words: In vivo antitumor activity was measured on systemic P388 murine leukemia cells. Optimal dose 4 mg/kg/day. Type of assay: functional, Mus musculus. The essentials:
as §1

The subject of assay [15] is MX1. Description: In vivo antitumor activity was measured on MX-1 human mammary carcinoma cells. TWI%=tumor weight inhibition. Optimal dose 2 mg/kg/day. In kind it is functional.
The subject of assay [16] is MX1. Description: In vivo antitumor activity was measured on MX-1 human mammary carcinoma cells. TWI%=tumor weight inhibition. Optimal dose 9 mg/kg/day. In kind it is functional.
The subject of assay [17] is P388. Description: In vivo antitumor activity was measured on systemic P388 murine leukemia cells. Optimal dose 6 mg/kg/day. Type of assay: functional, Mus musculus. The gist of the method: as §1
Assay [18] deals with P388. In words: In vivo antitumor activity was measured on systemic P388 murine leukemia cells. Maximum tested dose 60 (mg/kg/day). Type of assay: functional, Mus musculus. The gist of the method: as §1
Assay [19] deals with MX1. In words: In vivo antitumor activity was measured on MX-1 human mammary carcinoma cells. TWI%=tumor weight inhibition. Optimal dose 6 mg/kg/day. Type of assay: functional.
The test system of assay [20] is P388. Description: In vivo antitumor activity was measured on systemic P388 murine leukemia cells. Optimal dose 3 mg/kg/day. Type of assay: functional, Mus musculus. The essentials: as §1
Assay [21] relates to MX1. In words: In vivo antitumor activity was measured on MX-1 human mammary carcinoma cells. TWI%=tumor weight inhibition. Optimal dose at 3 mg/kg/day. In kind it is functional.
In assay [22] the test system is P388. In words: In vivo antitumor activity was measured on systemic P388 murine leukemia cells. Optimal dose at 3 mg/kg/day. In kind it is functional, Mus musculus. The gist of the method: as §1
Assay [23] relates to P388. In words: In vivo antitumor activity was measured on systemic P388 murine leukemia cells. Optimal dose 75 mg/kg/day. In kind it is functional, Mus musculus. The settings on record: in the assay text read “7.5 mg/kg/day” for “75 mg/kg/day”. The gist of the method: as §1
For assay [24], the system named is MX1. Description: In vivo antitumor activity was measured on MX-1 human mammary carcinoma cells. TWI%=tumor weight inhibition. Optimal dose 17.5 mg/kg/day. In kind it is functional.

What is called IC50 is the point on the concentration scale where inhibition reaches its midpoint. In general, T/C refers to the result in the treated group divided by that in the control group, in per cent. Turning to `CN(C)CCn1nc2c3c(c(NCCN4CCOCC4)ccc31)C(=O)c1ccncc1-2`, the 50% inhibitory concentration (IC50) in the assay with LoVo/Dx (Homo sapiens) worked out at 3.63 µg/mL (≈ 8.63 µM); in the assay on LoVo [4], 1.35 µg/mL (≈ 3.21 µM). For the same molecule, in the assay on LoVo [1], the RI was 2.7. The molecule further had a T/C in the assay on P388 [2] of 256%. Moreover, the TWI in the assay with MX1 [3] is on record as 48%.

Take `CN(C)CCn1nc2c3c(c(NCCN(CCO)CCO)ccc31)C(=O)c1ccncc1-2`: the results for the half-maximal inhibitory concentration (IC50) in the assay on LoVo/Dx (Homo sapiens) and in the assay on LoVo [4] were greater than 100 µg/mL and 2.13 µg/mL (≈ 4.86 µM), respectively. In the assay with P388 [5], this molecule yielded a T/C of 175%. Further, the TWI with MX1 [6] is listed as 97%. Besides, in the assay with LoVo [1], the RI is recorded as greater than 47.

With `NCCn1nc2c3c(c(NCCN(CCO)CCO)ccc31)C(=O)c1ccncc1-2`, the IC50 in the assay with LoVo/Dx (Homo sapiens) was greater than 100 µg/mL; in the assay with LoVo [4], 46.4 µg/mL (≈ 113 µM). The RI in the assay with LoVo [1] stood at 2.1. In the assay on P388 [7], the T/C is 194%. The TWI in the assay on MX1 [8] is listed as 50%.

As for `CCN(CC)CCNc1ccc2c3c(nn2CCN)-c2cnccc2C(=O)c13`, the IC50 with LoVo/Dx (Homo sapiens) was found to be 15.7 µg/mL (≈ 41.5 µM); in the assay on LoVo [4] it was 0.52 µg/mL (≈ 1.37 µM). In the assay on MX1 [9], this molecule displayed a TWI of 51%. The T/C with P388 [10] is on record as 147%. For the same molecule, the RI with LoVo [1] turned out to be 30.

Regarding `CN(C)CCNc1ccc2c3c(nn2CCO)-c2cnccc2C(=O)c13`, the IC50 is greater than 100 µg/mL in the assay on LoVo/Dx (Homo sapiens) and 18.5 µg/mL (≈ 52.6 µM) in the assay with LoVo [4]. In the assay with P388 [5], this molecule had a T/C of 112%. Further, the TWI with MX1 [6] stood at 16%. Moreover, in the assay with LoVo [1], the RI is listed as greater than 5.4.

On to `CN(C)CCn1nc2c3c(c(NCCN(C)CCO)ccc31)C(=O)c1ccncc1-2`, for which the half-maximal inhibitory concentration (IC50) stood at 1.55 µg/mL (≈ 3.79 µM) with LoVo/Dx (Homo sapiens) and 0.049 µg/mL (≈ 0.12 µM) in the assay with LoVo [4]. Also, in the assay with P388 [11], the T/C was 280%. For the same molecule, the RI with LoVo [1] is given as 31.6. In addition, the TWI in the assay with MX1 [12] stood at 75%.

With `NCCNc1ccc2c3c(nn2CCNCCO)-c2cnccc2C(=O)c13`, the IC50 was greater than 100 µg/mL in the assay with LoVo/Dx (Homo sapiens) and 2.17 µg/mL (≈ 5.92 µM) in the assay with LoVo [4]. In the assay with P388 [11], this molecule came in with a T/C of 175%. The RI with LoVo [1] is given as greater than 46. In the assay with MX1 [13], this molecule came in with a TWI of 74%.

In the case of `CN(C)CCNc1ccc2c3c(nn2CCN(C)C)-c2cnccc2C(=O)c13`, the half-maximal inhibitory concentration (IC50) in the assay with LoVo/Dx (Homo sapiens) came out at 1 µg/mL (≈ 2.64 µM); in the assay with LoVo [4], 0.35 µg/mL (≈ 0.925 µM). Besides, in the assay on LoVo [1], the RI turned out to be 2.8. Also, the T/C with P388 [14] amounted to 381%. Also, the TWI with MX1 [15] is given as 56%.

`CN(C)CCn1nc2c3c(c(NCCNCCO)ccc31)C(=O)c1ccncc1-2` showed a TWI in the assay on MX1 [16] of 99%. Further, the half-inhibitory concentration (IC50) in the assay with LoVo/Dx (Homo sapiens) was determined as 41.2 µg/mL (≈ 104 µM); with LoVo [4] it was 0.2 µg/mL (≈ 0.507 µM). This molecule also returned a T/C in the assay with P388 [17] of 194%. The RI with LoVo [1] amounted to 206.

Take `NCCNc1ccc2c3c(nn2CCO)-c2cnccc2C(=O)c13`: the half-maximal inhibitory concentration (IC50) in the assay on LoVo/Dx (Homo sapiens) was greater than 100 µg/mL; with LoVo [4] it was 28.6 µg/mL (≈ 88.4 µM). In addition, the RI with LoVo [1] is listed as greater than 3.5. In the assay on P388 [18], this molecule showed a T/C of 106%.

With `NCCn1nc2c3c(c(NCCN4CCOCC4)ccc31)C(=O)c1ccncc1-2`, the IC50 in the assay on LoVo/Dx (Homo sapiens) is greater than 100 µg/mL; with LoVo [4] it was 1.76 µg/mL (≈ 4.48 µM). Besides, the TWI with MX1 [9] stood at 32%. In the assay with P388 [5], this molecule displayed a T/C of 129%. Besides, the RI in the assay on LoVo [1] is listed as greater than 57.

Consider `CNCCNc1ccc2c3c(nn2CCN)-c2cnccc2C(=O)c13`, for which the half-maximal inhibitory concentration (IC50) with LoVo/Dx (Homo sapiens) was 10.2 µg/mL (≈ 30.3 µM); with LoVo [4] it was 0.21 µg/mL (≈ 0.624 µM). Moreover, the RI in the assay with LoVo [1] turned out to be 49. Also, the TWI in the assay with MX1 [19] is reported as 70%. The molecule further registered a T/C in the assay on P388 [20] of 153%.

`O=C1c2c(O)ccc(O)c2C(=O)c2c(NCCNCCO)ccc(NCCNCCO)c21` [MITOXANTRONE] showed a TWI in the assay on MX1 [21] of 57%. In addition, the half-inhibitory concentration (IC50) was found to be 0.67 µg/mL (≈ 1.51 µM) in the assay with LoVo/Dx (Homo sapiens) and 0.024 µg/mL (≈ 0.054 µM) in the assay with LoVo [4]. This molecule also gave a T/C with P388 [22] of 197%. Moreover, the RI with LoVo [1] turned out to be 28.

Consider `CNCCNc1ccc2c3c(nn2CCNCCO)-c2cnccc2C(=O)c13` [NORTOPIXANTRONE], for which the IC50 in the assay on LoVo/Dx (Homo sapiens) was greater than 100 µg/mL; in the assay with LoVo [4], 0.54 µg/mL (≈ 1.42 µM). In the assay on LoVo [1], the RI is listed as greater than 185. This molecule also yielded a T/C with P388 [23] of 167%. The same molecule displayed a TWI in the assay with MX1 [24] of 96%.
